# Source: paper PMC7610571 (Nature chemical biology, 2020)
# Legend:
# NUDT15 [1] = settings: read-out: Km of NUDT15 for 6-thio-dGTP; cited from earlier work
# NB4 cells = test: Alkaline comet assay; assay type: cell-based, human; settings: NB4, 10 μM TH1760 + 6-TG, 48 h
# NUDT15 [2] = biological target: T1, NUDT15 (Homo sapiens, UniProt Q9NV35); test: Enzyme-coupled malachite green; assay type: biochemical; settings: MG assay
# T1 sequence (Q9NV35 1-164): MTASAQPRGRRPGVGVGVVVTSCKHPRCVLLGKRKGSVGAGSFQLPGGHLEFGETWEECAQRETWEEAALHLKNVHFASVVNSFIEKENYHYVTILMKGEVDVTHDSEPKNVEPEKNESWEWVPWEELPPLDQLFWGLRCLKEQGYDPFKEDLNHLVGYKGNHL
# In short: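 Excess E. coli pyrophosphatase (0.4 U/mL) added for 20 min, then malachite green for 15 min; A630 read. Buffer-only wells served as the full-inhibition control. Two experiments, each in duplicate.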
# NUDT15 [3] = biological target: T1, NUDT15; test: PPiLight inorganic pyrophosphate assay, 6-thio-dGTPase activity; assay type: biochemical
# In short: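 6-thio-dGTPase activity of 10 nM NUDT15 in 100 mM Tris acetate pH 7.5, 40 mM NaCl, 100 mM Mg acetate, 1 mM DTT, with 2.5 μM 6-thio-dGTP. Test-compound dilution series ran 13.3 μM–75 pM or 15 μM–2.2 nM, depending on compound. Shaken 30 min at 22 °C; formed PPi detected by PPiLight luminescence.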
# NUDT15 [4] = biological target: T1, NUDT15; test: Differential scanning fluorimetry; assay type: binding; settings: over the DMSO control, dose-dependent
# [5] = tested on: BJ-RAS cells versus BJ-hTERT cells; test: Resazurin viability assay, isogenic fibroblasts; assay type: cell-based, human
# NB4 and HL-60 cells = test: Thiopurine/TH1760 dose-matrix, resazurin viability; assay type: cell-based, human; settings: combined with 6-TG or 6-MP, dose-dependent
# In short: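 NB4 and HL-60 cells treated with a dose matrix of 6-TG or 6-MP combined with test compound (pre-treatment 3 h). Resazurin read-out four days after treatment (544/590 nm), viability normalised to DMSO controls. Relative viabilities used for EC50 fitting and SynergyFinder synergy scores. Knockdown matrix in NB4 shRNA lines: 96 h, n=2.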
Compound,Km (NUDT15 [1]) [µM],6-TG-induced DNA damage (comet tail moment) (NB4 cells),improvement of potency compared to hit compound TH884 (NUDT15 [2]),potency improvement as compared to TH884 (NUDT15 [3]),increase of NUDT15 melting temperature (NUDT15 [4]) [°C],"sensitization to 6-TG, tumorigenic versus non-transformed cells [5]",reduction of thiopurine EC50 values (NB4 and HL-60 cells)
"Nc1nc2c(ncn2[C@H]2C[C@H](O)[C@@H](COP(=O)(O)OP(=O)(O)OP(=O)(O)O)O2)c(=S)[nH]1 [Compound 6-thio-dGTP, 6-thio-dGTP]",2,,,,,,
O=C(c1ccc2[nH]ccc2c1)N1CCN(S(=O)(=O)c2ccc3[nH]c(=O)oc3c2)CC1 [Compound 18],,potentiated 6-TG-induced DNA damage in NB4 cells,more than 200 fold,over 200 fold,> 10,preferentially sensitized BJ-RAS cells to 6-TG versus their non-transformed counterpart BJ-hTERT cells,~ 10 fold
